Assay results as given in ChEMBL document CHEMBL3098117, “Identification and optimization of an aminoalcohol-carbazole series with antimalarial properties” (ACS Med Chem Lett, 2013).
The source made the active and inactive calls. The calls are words filed in the database; no cut-off is given here.

Assays:
Plasmodium falciparum [1] = test: Antimalarial activity against chloroquine-resistant Plasmodium falciparum K1 infected in human RBC; assay type: functional, organism-based
In short: (§1)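 P. falciparum cultured with test drug in human red blood cells for 3 days. Growth read out as hypoxanthine incorporation.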

Plasmodium falciparum [2] = test: Antimalarial activity against Plasmodium falciparum K1 infected in human RBC after 72 hrs by hypoxanthine incorporation assay in presence of serum albumin; assay type: functional, organism-based; settings: for IC50: K1, 72 h
In short: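 Mixture of drug, human red blood cells and P. falciparum incubated 3 days (72 h) with serum albumin present; growth read as hypoxanthine incorporation.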

[3] = target: Voltage-gated inwardly rectifying potassium channel KCNH2 (Homo sapiens, UniProt Q12809); test: Inhibition of human ERG expressed in CHO cells; assay type: cell-based
Cytochrome P450 3A4 = Cytochrome P450 3A4 (Homo sapiens, UniProt P08684); test: Inhibition of human recombinant CYP3A4 expressed in baculovirus-infected insect cells preincubated for 15 mins followed by substrate addition measured after 30 mins by luminescence assay; assay type: ADME; settings: recombinant enzyme, 0.5 h
Cytochrome P450 2D6 = Cytochrome P450 2D6 (Homo sapiens, UniProt P10635); test: Inhibition of human recombinant CYP2D6 expressed in baculovirus-infected insect cells preincubated for 15 mins followed by substrate addition measured after 30 mins by luminescence assay; assay type: ADME; settings: recombinant enzyme, 0.5 h
Cytochrome P450 2C19 = Cytochrome P450 2C19 (Homo sapiens, UniProt P33261); test: Inhibition of human recombinant CYP2C19 expressed in baculovirus-infected insect cells preincubated for 15 mins followed by substrate addition measured after 30 mins by luminescence assay; assay type: ADME; settings: recombinant enzyme, 0.5 h
Cytochrome P450 2C9 = Cytochrome P450 2C9 (Homo sapiens, UniProt P11712); test: Inhibition of human recombinant CYP2C9 expressed in baculovirus-infected insect cells preincubated for 15 mins followed by substrate addition measured after 30 mins by luminescence assay; assay type: ADME; settings: recombinant enzyme, 0.5 h
Cytochrome P450 2C8 = target: T1, Cytochrome P450 2C8 (Homo sapiens, UniProt P10632); test: Inhibition of human recombinant CYP2C8 expressed in baculovirus-infected insect cells preincubated for 15 mins followed by substrate addition measured after 30 mins by luminescence assay; assay type: ADME; settings: recombinant enzyme, 0.5 h
T1 sequence (P10632 whole entry): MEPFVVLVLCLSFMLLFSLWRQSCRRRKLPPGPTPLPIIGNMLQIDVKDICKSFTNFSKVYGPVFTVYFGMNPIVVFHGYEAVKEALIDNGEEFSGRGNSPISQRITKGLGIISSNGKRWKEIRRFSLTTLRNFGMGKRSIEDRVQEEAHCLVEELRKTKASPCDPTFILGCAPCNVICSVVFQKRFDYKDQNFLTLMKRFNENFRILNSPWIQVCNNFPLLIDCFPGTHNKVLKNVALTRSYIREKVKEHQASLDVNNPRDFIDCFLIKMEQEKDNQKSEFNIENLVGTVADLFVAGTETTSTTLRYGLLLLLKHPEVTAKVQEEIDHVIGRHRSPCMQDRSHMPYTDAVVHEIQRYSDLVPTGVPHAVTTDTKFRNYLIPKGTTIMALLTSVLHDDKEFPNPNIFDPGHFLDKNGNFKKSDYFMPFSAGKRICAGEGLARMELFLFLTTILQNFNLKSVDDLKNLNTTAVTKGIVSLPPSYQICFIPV

Cytochrome P450 2B6 = target: T2, Cytochrome P450 2B6 (Homo sapiens, UniProt P20813); test: Inhibition of human recombinant CYP2B6 expressed in baculovirus-infected insect cells preincubated for 15 mins followed by substrate addition measured after 30 mins by luminescence assay; assay type: ADME; settings: recombinant enzyme, 0.5 h
T2 sequence (P20813 whole entry): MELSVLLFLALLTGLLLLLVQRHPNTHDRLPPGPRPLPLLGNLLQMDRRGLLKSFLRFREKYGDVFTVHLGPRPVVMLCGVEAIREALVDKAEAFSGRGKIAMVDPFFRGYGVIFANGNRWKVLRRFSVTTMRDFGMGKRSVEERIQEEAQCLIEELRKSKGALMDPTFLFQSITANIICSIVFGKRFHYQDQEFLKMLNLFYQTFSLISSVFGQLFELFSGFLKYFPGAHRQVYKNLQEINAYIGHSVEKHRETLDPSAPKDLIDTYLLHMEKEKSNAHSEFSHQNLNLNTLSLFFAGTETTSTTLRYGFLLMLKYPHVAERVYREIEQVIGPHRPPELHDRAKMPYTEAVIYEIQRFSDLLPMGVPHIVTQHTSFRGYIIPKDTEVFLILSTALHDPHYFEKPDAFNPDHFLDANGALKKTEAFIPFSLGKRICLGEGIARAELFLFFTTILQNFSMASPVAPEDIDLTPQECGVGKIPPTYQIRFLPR

Cytochrome P450 1A2 = target: T3, Cytochrome P450 1A2 (Homo sapiens, UniProt P05177); test: Inhibition of human recombinant CYP1A2 expressed in baculovirus-infected insect cells preincubated for 15 mins followed by substrate addition measured after 30 mins by luminescence assay; assay type: ADME; settings: recombinant enzyme, 0.5 h
T3 sequence (P05177 whole entry): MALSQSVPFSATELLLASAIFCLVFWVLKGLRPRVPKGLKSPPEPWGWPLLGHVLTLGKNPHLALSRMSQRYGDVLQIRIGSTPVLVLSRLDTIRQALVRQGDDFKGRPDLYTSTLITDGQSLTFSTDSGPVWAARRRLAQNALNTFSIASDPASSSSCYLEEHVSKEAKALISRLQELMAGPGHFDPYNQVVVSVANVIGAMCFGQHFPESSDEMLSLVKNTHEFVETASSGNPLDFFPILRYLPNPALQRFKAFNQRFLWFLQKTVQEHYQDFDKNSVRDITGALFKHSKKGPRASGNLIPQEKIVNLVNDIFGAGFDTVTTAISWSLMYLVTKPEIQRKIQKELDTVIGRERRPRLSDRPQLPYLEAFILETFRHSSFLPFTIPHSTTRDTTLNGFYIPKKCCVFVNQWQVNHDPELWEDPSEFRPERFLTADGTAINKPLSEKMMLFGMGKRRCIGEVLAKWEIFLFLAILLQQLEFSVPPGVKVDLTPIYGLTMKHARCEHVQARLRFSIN

Plasmodium berghei [4] = test: Antimalarial activity against Plasmodium berghei ANKA expressing GFP infected in NMRI mouse assessed as mean survival days at 100 mg/kg/day, po qd for 4 days measured at 24 hrs after last dose; assay type: functional
In short: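 P. berghei-infected mice dosed orally once daily on days 0–3, starting 4 h postinfection, in groups of 3, 10, 30 and 100 mg/kg/day. Red blood cell parasitemia and plasma exposure measured on day 4, 24 h after the last dose. Mean survival days then monitored over 26 further days.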

Plasmodium berghei [5] = test: Antimalarial activity against Plasmodium berghei ANKA expressing GFP infected in NMRI mouse assessed as reduction in parasitemia at 100 mg/kg/day, po qd for 4 days measured at 24 hrs after last dose relative to control; assay type: functional; parameters: scale not given: the % may be the effect or the level left
In short: (§2)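 P. berghei-infected mice dosed orally once daily on days 0–3, first dose 4 h postinfection, at 3, 10, 30 and 100 mg/kg/day. Red blood cell parasitemia and plasma exposure measured on day 4, 24 h after last dose; ED50 derived from dose-response; survival then monitored for 26 further days as mean survival days.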

Plasmodium berghei [6] = test: Antimalarial activity against Plasmodium berghei ANKA expressing GFP infected in po dosed NMRI mouse assessed as reduction in parasitemia administered qd for 4 days measured at 24 hrs after last dose; assay type: functional; in short: as §2
[7] = AUC in NMRI mouse at 1 mg/kg, iv and 5 mg/kg, po by LC-MS/MS analysis; assay type: ADME, organism-based; settings: plasma
[8] = Cmax in NMRI mouse at 1 mg/kg, iv and 5 mg/kg, po by LC-MS/MS analysis; assay type: ADME, organism-based; settings: in vivo
[9] = Terminal half life in NMRI mouse at 5 mg/kg, po by LC-MS/MS analysis; assay type: ADME, organism-based; parameters: dose 5 mg/kg, route oral; settings: in vivo, read-out: beta t1/2 (converted)
[10] = Volume of distribution at steady state in NMRI mouse at 1 mg/kg, iv by LC-MS/MS analysis; assay type: ADME, organism-based; parameters: dose 1 mg/kg, route intravenous; settings: in vivo, read-out: Vdss
[11] = Oral bioavailability in NMRI mouse at 5 mg/kg by LC-MS/MS analysis; assay type: ADME, organism-based; settings: in vivo
Plasmodium falciparum [12] = test: Antimalarial activity against chloroquine, pyrimethamine, quinine-resistant Plasmodium falciparum V1S; assay type: functional; settings: VS/1
Plasmodium falciparum [13] = test: Antimalarial activity against chloroquine, pyrimethamine, cycloguanil-resistant Plasmodium falciparum 7G8; assay type: functional, organism-based
Plasmodium falciparum [14] = test: Antimalarial activity against mefloquine-resistant Plasmodium falciparum TM91C235; assay type: functional, organism-based
Plasmodium falciparum [15] = test: Antimalarial activity against chloroquine, pyrimethamine, sulfadoxine and quinine-resistant Plasmodium falciparum W2; assay type: functional, organism-based
Plasmodium falciparum [16] = test: Antimalarial activity against chloroquine, pyrimethamine, sulfadoxine, quinine and mefloquine-sensitive Plasmodium falciparum D6; assay type: functional, organism-based
Plasmodium falciparum [17] = test: Antimalarial activity against drug-sensitive Plasmodium falciparum NF54; assay type: functional, organism-based
Plasmodium falciparum [18] = test: Antimalarial activity against chloroquine and pyrimethamine-resistant Plasmodium falciparum K1; assay type: functional, organism-based; in short: as §1

Cytochrome P450 2D6, sequence (P10635 whole entry): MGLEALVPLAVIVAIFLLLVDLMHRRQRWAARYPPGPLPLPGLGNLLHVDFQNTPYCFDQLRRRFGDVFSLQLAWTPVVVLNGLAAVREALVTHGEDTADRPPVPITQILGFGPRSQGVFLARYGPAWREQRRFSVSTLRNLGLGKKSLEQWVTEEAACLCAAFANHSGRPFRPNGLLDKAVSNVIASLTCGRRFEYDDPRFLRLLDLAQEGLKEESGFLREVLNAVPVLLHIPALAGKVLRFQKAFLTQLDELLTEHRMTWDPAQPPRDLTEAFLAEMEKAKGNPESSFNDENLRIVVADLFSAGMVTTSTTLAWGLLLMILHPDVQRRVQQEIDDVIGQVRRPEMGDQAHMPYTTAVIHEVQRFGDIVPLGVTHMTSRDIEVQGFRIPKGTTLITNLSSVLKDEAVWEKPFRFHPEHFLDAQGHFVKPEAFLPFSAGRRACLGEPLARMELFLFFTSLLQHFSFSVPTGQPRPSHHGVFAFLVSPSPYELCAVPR
Cytochrome P450 2C19, sequence (P33261 whole entry): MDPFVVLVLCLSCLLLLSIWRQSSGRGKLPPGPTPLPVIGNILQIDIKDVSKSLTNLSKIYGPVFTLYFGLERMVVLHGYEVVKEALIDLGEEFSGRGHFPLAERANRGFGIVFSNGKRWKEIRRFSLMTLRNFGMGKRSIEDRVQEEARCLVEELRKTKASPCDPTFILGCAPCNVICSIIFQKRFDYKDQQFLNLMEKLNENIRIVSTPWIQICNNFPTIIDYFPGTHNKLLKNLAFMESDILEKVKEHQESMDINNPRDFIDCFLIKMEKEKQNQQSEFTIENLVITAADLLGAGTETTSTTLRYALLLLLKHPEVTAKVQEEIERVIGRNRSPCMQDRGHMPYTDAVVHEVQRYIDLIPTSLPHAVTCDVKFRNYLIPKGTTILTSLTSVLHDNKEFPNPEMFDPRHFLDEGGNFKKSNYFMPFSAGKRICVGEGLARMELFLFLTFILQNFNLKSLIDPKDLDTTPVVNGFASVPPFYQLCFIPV
Cytochrome P450 3A4, sequence (P08684 whole entry): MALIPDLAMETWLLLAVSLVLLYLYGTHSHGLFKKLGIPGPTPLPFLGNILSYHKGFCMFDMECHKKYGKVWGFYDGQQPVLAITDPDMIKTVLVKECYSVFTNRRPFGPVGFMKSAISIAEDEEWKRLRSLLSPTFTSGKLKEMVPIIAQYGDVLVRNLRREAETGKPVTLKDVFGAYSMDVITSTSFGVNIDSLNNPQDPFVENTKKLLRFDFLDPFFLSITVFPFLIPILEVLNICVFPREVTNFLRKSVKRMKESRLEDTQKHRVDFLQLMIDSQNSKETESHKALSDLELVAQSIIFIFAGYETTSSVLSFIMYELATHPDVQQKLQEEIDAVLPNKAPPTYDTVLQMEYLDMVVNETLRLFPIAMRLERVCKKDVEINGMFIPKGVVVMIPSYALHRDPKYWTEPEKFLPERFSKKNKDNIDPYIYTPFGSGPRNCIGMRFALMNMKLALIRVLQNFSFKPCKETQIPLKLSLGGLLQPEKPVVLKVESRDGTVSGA
Cytochrome P450 2C9, sequence (P11712 whole entry): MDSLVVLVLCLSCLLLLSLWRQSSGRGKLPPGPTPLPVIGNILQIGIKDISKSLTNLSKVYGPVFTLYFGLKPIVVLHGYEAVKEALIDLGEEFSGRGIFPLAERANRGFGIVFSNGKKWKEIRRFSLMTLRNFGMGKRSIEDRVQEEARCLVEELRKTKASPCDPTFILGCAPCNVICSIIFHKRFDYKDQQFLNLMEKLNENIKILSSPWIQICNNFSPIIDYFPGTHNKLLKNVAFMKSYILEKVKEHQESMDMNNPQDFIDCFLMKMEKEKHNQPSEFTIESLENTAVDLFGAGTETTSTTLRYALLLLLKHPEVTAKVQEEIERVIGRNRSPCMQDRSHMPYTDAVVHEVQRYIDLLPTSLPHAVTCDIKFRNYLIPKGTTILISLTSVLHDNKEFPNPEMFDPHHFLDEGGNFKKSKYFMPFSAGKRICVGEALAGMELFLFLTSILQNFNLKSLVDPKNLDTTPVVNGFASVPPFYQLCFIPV
Voltage-gated inwardly rectifying potassium channel KCNH2, sequence (Q12809 whole entry): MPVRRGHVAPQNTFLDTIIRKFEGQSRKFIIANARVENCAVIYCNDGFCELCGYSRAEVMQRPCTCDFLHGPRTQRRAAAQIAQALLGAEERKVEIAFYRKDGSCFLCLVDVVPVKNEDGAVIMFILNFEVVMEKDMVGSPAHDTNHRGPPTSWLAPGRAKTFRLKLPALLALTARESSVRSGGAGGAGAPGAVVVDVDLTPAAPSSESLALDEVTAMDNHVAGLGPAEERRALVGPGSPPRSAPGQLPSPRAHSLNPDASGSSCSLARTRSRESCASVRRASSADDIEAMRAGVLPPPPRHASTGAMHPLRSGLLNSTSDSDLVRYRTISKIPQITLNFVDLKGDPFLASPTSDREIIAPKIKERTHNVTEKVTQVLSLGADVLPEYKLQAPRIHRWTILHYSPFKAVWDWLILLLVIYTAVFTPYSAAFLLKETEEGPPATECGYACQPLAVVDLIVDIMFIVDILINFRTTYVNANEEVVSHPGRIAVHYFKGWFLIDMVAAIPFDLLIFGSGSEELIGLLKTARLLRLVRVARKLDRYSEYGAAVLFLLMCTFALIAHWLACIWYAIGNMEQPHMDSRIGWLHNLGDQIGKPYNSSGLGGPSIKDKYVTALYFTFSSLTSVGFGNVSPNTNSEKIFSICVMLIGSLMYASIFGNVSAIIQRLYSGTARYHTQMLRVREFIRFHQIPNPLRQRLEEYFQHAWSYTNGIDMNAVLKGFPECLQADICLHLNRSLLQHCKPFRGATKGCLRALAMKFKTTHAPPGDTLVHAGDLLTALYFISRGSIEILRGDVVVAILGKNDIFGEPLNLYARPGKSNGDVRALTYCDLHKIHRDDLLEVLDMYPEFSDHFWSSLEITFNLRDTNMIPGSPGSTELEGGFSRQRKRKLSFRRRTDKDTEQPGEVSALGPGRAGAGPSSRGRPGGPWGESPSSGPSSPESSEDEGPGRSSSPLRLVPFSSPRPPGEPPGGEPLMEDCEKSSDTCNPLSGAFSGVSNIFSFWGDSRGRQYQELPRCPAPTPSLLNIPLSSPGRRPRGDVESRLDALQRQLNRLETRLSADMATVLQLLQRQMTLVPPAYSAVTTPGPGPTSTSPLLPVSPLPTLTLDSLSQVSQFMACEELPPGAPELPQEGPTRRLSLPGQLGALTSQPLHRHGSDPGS

Work on `CC12CCC(CN(CC(O)Cn3c4ccc(Cl)cc4c4cc(Cl)ccc43)C1)C2(C)C` (stereo not given) yielded an IC50 (Plasmodium falciparum [1]) of 0.057 µM.

In the case of `COC(CN1CCN(Cc2ccccc2)CC1)Cn1c2ccccc2c2ccccc21` (stereo not given), the IC50 (Plasmodium falciparum [2]) is reported as 3.31 µM.

For `O[C@H](CNC1CCCCC1)Cn1c2ccc(Br)cc2c2cc(Br)ccc21`, the “inhibition (INH)” value [3] was “Active”, the Activity (Plasmodium falciparum [2]) was “Active” and the “inhibition (INH)” value (Cytochrome P450 3A4) was “Active”. For the same molecule, the “inhibition (INH)” value (Cytochrome P450 2D6) was “Active”, the “inhibition (INH)” value (Cytochrome P450 2C19) was “Active” and the “inhibition (INH)” value (Cytochrome P450 2C9) was “Active”. The “inhibition (INH)” value (Cytochrome P450 2C8) was “Active”, the “inhibition (INH)” value (Cytochrome P450 2B6) was “Active” and the “inhibition (INH)” value (Cytochrome P450 1A2) was “Active”.

For `OC(CN1CCN(CC2CCCCC2)CC1)Cn1c2ccc(Cl)cc2c2cc(Cl)ccc21` (stereo not given), the Activity (Plasmodium berghei [4]) was “Active”, the Activity (Plasmodium berghei [5]) was 99.93% and the Activity (Plasmodium berghei [6]) was “Dose dependent effect”. The ED50 (Plasmodium berghei [6]) was 34.5 mg/kg/day, the AUC [7] was 1580 ng·h/mL and the Cmax [8] was 135 ng/mL. It also gave a half-life [9] of 8 h, a Vd [10] of 15 L/kg and a bioavailability [11] of 50%. The Activity (Plasmodium falciparum [12]) was “Active”, the Activity (Plasmodium falciparum [13]) was “Active” and the Activity (Plasmodium falciparum [14]) was “Active”. The Activity (Plasmodium falciparum [15]) was “Active”, the Activity (Plasmodium falciparum [16]) was “Active” and the Activity (Plasmodium falciparum [17]) was “Active”. For the same molecule, the Activity (Plasmodium falciparum [18]) was “Active” and the IC50 (Plasmodium falciparum [2]) was 0.016 µM.

Work on `C[C@@H]1CC[C@H]2[C@@H](C)C(=O)O[C@@H]3O[C@@]4(C)CC[C@@H]1[C@]32OO4` [ARTEMISININ] yielded an IC50 (Plasmodium falciparum [1]) of 0.0054 µM.

Work on `O=C1CN(Cc2ccccc2)CCN1CC(O)Cn1c2ccc(Cl)cc2c2cc(Cl)ccc21` (stereo not given) yielded an IC50 (Plasmodium falciparum [2]) of 0.344 µM.

With `OC(CN1CCN(Cc2ccccc2)CC1)Cn1c2ccccc2c2cc(Cl)ccc21` (stereo not given) the IC50 (Plasmodium falciparum [2]) was 0.165 µM.

Work on `OC(CN1CCN(Cc2ccccc2)CC1)Cn1c2ccc(Br)cc2c2cc(Br)ccc21` (stereo not given) yielded an IC50 (Plasmodium falciparum [2]) of 0.027 µM.

Work on `O=C(CN1CCN(CC2CCCCC2)CC1)Cn1c2ccc(Cl)cc2c2cc(Cl)ccc21` yielded an IC50 (Plasmodium falciparum [2]) of 0.448 µM.

With `OC(CN1CCN(Cc2ccccc2)CC1)Cn1c2ccccc2c2ccccc21` (stereo not given) the IC50 (Plasmodium falciparum [2]) was 0.275 µM.

Work on `FC(CN1CCN(CC2CCCCC2)CC1)Cn1c2ccc(Br)cc2c2cc(Br)ccc21` (stereo not given) yielded an IC50 (Plasmodium falciparum [2]) of 0.106 µM.

In the case of `O[C@@H](CNC1CCCCC1)Cn1c2ccc(Br)cc2c2cc(Br)ccc21`, the “inhibition (INH)” value [3] is reported as “Active”, the Activity (Plasmodium falciparum [2]) is reported as “Active” and the “inhibition (INH)” value (Cytochrome P450 3A4) is reported as “Active”. The “inhibition (INH)” value (Cytochrome P450 2D6) was “Active”, the “inhibition (INH)” value (Cytochrome P450 2C19) was “Active” and the “inhibition (INH)” value (Cytochrome P450 2C9) was “Active”. For the same molecule, the “inhibition (INH)” value (Cytochrome P450 2C8) was “Active”, the “inhibition (INH)” value (Cytochrome P450 2B6) was “Active” and the “inhibition (INH)” value (Cytochrome P450 1A2) was “Active”.

`Clc1ccc2c(c1)c1cc(Cl)ccc1n2CCCN1CCN(CC2CCCCC2)CC1` showed an IC50 (Plasmodium falciparum [2]) of 0.707 µM.
